Assay results published in ChEMBL document CHEMBL2380302, “Synthesis of 3-O-propargylated betulinic acid and its 1,2,3-triazoles as potential apoptotic agents” (Eur J Med Chem, 2013).
Activity calls are given as the source filed them. The rule behind the calls is not given here.

Tests used:
HL-60 [1] = experiment: Induction of apoptosis in human HL60 cells assessed as DNA ladder formation at 5 uM after 6 hrs by DNA agarose gel electrophoresis; assay type: functional, cell-based
Method in brief: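 HL-60 cells (2 × 10⁶/well/2 mL) were treated at 5 µM for 6 h, then pelleted and washed in PBS. DNA was extracted with phenol:chloroform:isoamyl alcohol and ethanol-precipitated. It was run on 1% agarose in TAE at 80 V for 1.5 h.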

SF-295 = experiment: Cytotoxicity against human SF295 cells at 20 uM after 48 hrs by SRB assay; assay type: functional; conditions: SF-295, 48 h, read-out: GI
Method in brief: (§1)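 Cells grown in RPMI-1640/MEM with 10% FCS and penicillin/streptomycin at 37 °C in 5% CO2. They adhered overnight in 96-well plates and were exposed to compound for 48 h. Cells were then fixed with ice-cold 50% TCA for 60 min and stained with 0.4% SRB in 1% acetic acid for 30 min. Dye was solubilised in 10 mM Tris base and OD read at 570 nm (reference 620 nm).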

HCT-15 [2] = experiment: Cytotoxicity against human HCT15 cells at 20 uM after 48 hrs by SRB assay; assay type: functional; conditions: HCT-15, 48 h, read-out: GI; method in brief: as §1
A549 = experiment: Cytotoxicity against human A549 cells at 20 uM after 48 hrs by SRB assay; assay type: functional; conditions: A549, 48 h, read-out: GI; method in brief: as §1
PC-3 = experiment: Cytotoxicity against human PC3 cells at 20 uM after 48 hrs by SRB assay; assay type: functional; conditions: PC-3, 48 h, read-out: GI; method in brief: as §1
DU-145 = experiment: Cytotoxicity against human DU145 cells at 20 uM after 48 hrs by SRB assay; assay type: functional; conditions: DU-145, 48 h, read-out: GI; method in brief: as §1
THP-1 = experiment: Cytotoxicity against human THP1 cells at 20 uM after 48 hrs by SRB assay; assay type: functional; conditions: THP-1, 48 h, read-out: GI; method in brief: as §1
HL-60 [3] = experiment: Cytotoxicity against human HL60 cells at 20 uM after 48 hrs by SRB assay; assay type: functional; conditions: HL-60, 48 h, read-out: GI
Method in brief: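 HL-60 suspension cells in RPMI-1640/MEM with 10% FCS at 37 °C in 5% CO2 were plated in 96 wells and exposed to compound for 48 h. Cells were fixed with 80% TCA and pelleted at 1500 rpm for 15 min. Staining used 0.4% SRB in 1% acetic acid for 30 min; dye was dissolved in 10 mM Tris base and OD read at 570/620 nm.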

HCT-15 [4] = experiment: Cytotoxicity against human HCT15 cells at 1 uM after 48 hrs by SRB assay; assay type: functional; conditions: HCT-15, 48 h, read-out: GI
HEp-2 = experiment: Cytotoxicity against human Hep2 cells at 1 uM after 48 hrs by SRB assay; assay type: functional; conditions: HEp-2, 48 h, read-out: GI

CC[C@@]1(O)C(=O)OCc2c1cc1n(c2=O)Cc2cc3ccccc3nc2-1
Activity (HL-60 [1]): Active

O=c1[nH]cc(F)c(=O)[nH]1 [FLUOROURACIL]
inhibition of growth at 20 µM (SF-295): 73%
inhibition of growth at 20 µM (HCT-15 [2]): 72%
inhibition of growth at 20 µM (A549): 75%
inhibition of growth at 20 µM (PC-3): 64%
inhibition of growth at 20 µM (DU-145): 72%
inhibition of growth at 20 µM (THP-1): 83%
inhibition of growth at 20 µM (HL-60 [3]): 89%

CO[C@@]12[C@H](COC(N)=O)C3=C(C(=O)C(C)=C(N)C3=O)N1C[C@@H]1N[C@@H]12 [MITOMYCIN]
inhibition of growth at 1 µM (HCT-15 [4]): 76%
inhibition of growth at 1 µM (HEp-2): 68%
